# Measurements as given in ChEMBL document CHEMBL1129651, “3-Phenyl-substituted imidazo[1,5-alpha]quinoxalin-4-ones and imidazo[1,5-alpha]quinoxaline ureas that have high affinity at the GABAA/benzodiazepine receptor complex” (J Med Chem, 1996).
# pKi: −log10 of the molar value.
# Tests used:
# Rattus norvegicus = assay: Ability to antagonize metrazole-induced seizures (clonic and tonic) in rats after intraperitoneal injection; settings: ip
# [1] = molecular target: GABA-A receptor; anion channel; assay: Binding affinity against benzodiazepine receptor (BzR) in rat cortical membranes determined by competition experiments with radiolabeled [3H]flunitrazepam (Fnz); type: cell membranes
# Mus musculus [2] = species: Mus musculus; assay: Compound was tested for acute electroshock physical dependence activity (drug MA50/V122 MA50); Active; type: functional
# Outline: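 Male CF-1 mice, 10/group, dosed sc twice daily for 3 days (0800, then 2 times that dose at 1600). Flumazenil 2.5 mg/kg iv in 5% aqueous N,N-dimethylacetamide given 24 h after the last dose. 5 min later electroshock seizure threshold estimated by up-down method (0.05 log steps; transpinnal 0.6 ms pulses, 100 Hz, 0.2 s). Comparison is against a saline-treated, flumazenil-injected control group.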
# [3] = molecular target: GABA-A receptor; anion channel (Rattus norvegicus) (UniProt O09028+P15431+P18506+P18508+P19969+P20236+P23574+P23576+P28471+P28473+P30191+P62813+P63079+P63138+Q91ZM7+Q9ES14)
# Mus musculus [4] = species: Mus musculus; assay: Antagonism of benzodiazepine traction in mice; type: functional
# Outline: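 Male CF-1 mice given triazolam 1 mg/kg ip together with test compound ip, starting at 100 mg/kg, in 0.25% aqueous methyl cellulose. Dose-response run on 0.5 log scale. Loss of traction scored 15 min later. Absence of the expected loss marks antagonism. ED50 taken from lower doses.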
smiles,measurement,setting,value
COc1ccc(-c2ncn3c2CN(C(=O)N2CC(C)N(C)C(C)C2)c2ccccc2-3)cc1 (stereo not given),ED50,Rattus norvegicus,0.8 mg/kg
same,pKi,[1],8.38
same,Activity,Mus musculus [2],0.6
same,TBPS shift,[3],0.27
same,ED50,Mus musculus [4],> 30 mg/kg
